Test [1] deals with MDA-MB-468. Kind of test: In vitro inhibitory activity against mammary carcinoma MDA 468 cell lines. The class given is functional, cell-based. The note with it: Homo sapiens. The gist of the method:
(§1)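 MDA 468 cells kept in RPMI 1640 with 10% FBS and antibiotics under 5% CO2. They were seeded at 2.5-3 × 10² per well and left 4 h to attach. Drug from 10 mM DMSO stocks was diluted to 1 pM–100 µM final (DMSO ≤0.25%), n = 8, and incubated 10 days. MTT was added for 4 h, formazan solubilized in DMSO/glycine buffer, and A550 read as a measure of viable cells.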

In test [2] the test system is MCF7. Kind of test: In vitro inhibitory activity against mammary carcinoma MCF-7 cell lines. The class given is functional, cell-based. Conditions: Homo sapiens. The gist of the method: (§2)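 Cells kept in RPMI 1640 with 10% FBS, penicillin and streptomycin, under 5% CO2, and subcultured twice weekly in log phase. They were seeded at 2.5-3 × 10² per well and left 4 h to adhere. Drug from 10 mM DMSO stocks was given at 1 pM–100 µM final (DMSO ≤0.25%), n = 8, for 7 days. MTT was added for 4 h, formazan dissolved in DMSO/glycine buffer, and absorbance read at 550 nm as viable cell number.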

The subject of test [3] is MCF7. The experiment in a line: In vitro cytotoxicity against MCF-7 human breast cancer cell line with ER positive. The format is functional, cell-based. The method, boiled down:
as §2

Test [4] relates to IGR-37 cell line. Kind of test: In vitro cytotoxicity against […] human melanoma cancer cell line. The format is functional, cell-based.
The subject of test [5] is MDA-MB-468. Kind of test: In vitro cytotoxicity against MDA 468 human breast cancer cell line with ER negative EGFR positive. The class given is functional, cell-based. The gist of the method: as §1
Test [6] concerns ZR-75-1. The experiment in a line: In vitro cytotoxicity against ZR 75 human breast cancer cell line with ER positive. The format is functional, cell-based. The gist of the method:
as §2

Test [7] concerns MDA-MB-231. The experiment in a line: In vitro cytotoxicity against MDA 231 human breast cancer cell line with EGFR positive erbB3 positive. The format is functional, cell-based. The gist of the method: as §2
Test [8] relates to MCF7. Kind of test: In vitro cytotoxicity against MCF-7/Adr human breast cancer cell line. The format is functional, cell-based. The method, boiled down: as §2
Test [9] concerns A204. The experiment in a line: In vitro cytotoxicity against A204 human rhabdomyosarcoma cancer cell line. The format is functional, cell-based.
For test [10], the system named is HT-29. Kind of test: In vitro cytotoxicity against HT-29 human colon cancer cell line. The class given is functional, cell-based.
Test [11] has as its system DU-145. Kind of test: In vitro cytotoxicity against DU-145 human prostate cancer cell line. The class given is functional, cell-based. The method, boiled down: as §2
Test [12] relates to T-24. Kind of test: In vitro cytotoxicity against T24 human bladder cancer cell line.
In test [13] the test system is PC-3. Kind of test: In vitro cytotoxicity against PC-3 human prostate cancer cell line. The class given is functional, cell-based. The gist of the method:
as §2

For test [14], the system named is WiDr. The experiment in a line: In vitro cytotoxicity against WiDr human colon cancer cell line. The format is functional, cell-based.
The subject of test [15] is SK-BR-3. Kind of test: In vitro cytotoxicity against SKBR 3 human breast cancer cell line with ER negative. The class given is functional, cell-based. The gist of the method: as §2
Test [16] deals with T47D. The experiment in a line: In vitro cytotoxicity against T47D human breast cancer cell line with ER negative. The class given is functional, cell-based. The method, boiled down:
as §2

The subject of test [17] is A2780. Kind of test: In vitro cytotoxicity against A2780 human ovarian cancer cell line. The format is functional, cell-based.

The term IC50 denotes the concentration that inhibits the measured activity by half. For the molecule `c1ccc2sc(-c3ccc(N4CCCCC4)cc3)nc2c1`, the IC50 in test [1] and in test [2] was over 10 µM throughout.
Turning to `Nc1ccc(-c2nc3ccccc3[nH]2)cc1`, the IC50 was over 10 µM in test [1] and over 1 µM in test [2].
In the same order, the values of `Cc1cc(-c2nc3ccccc3s2)cc(Cl)c1N` are over 0.001 µM and under 0.01 µM.
On the same counts, the results for `Nc1ccc(-c2nc3ccccc3o2)cc1` are over 1 µM and under 0.01 µM.
On the same counts, the results for `c1ccc2sc(-c3ccc(N4CCOCC4)cc3)nc2c1` are over 10 µM and over 10 µM.
In turn, `COc1cc(OC)c2nc(-c3ccc(N)cc3)sc2c1` yielded an IC50 in test [2] of over 10 µM.
`c1ccc2sc(-c3ccncc3)nc2c1`: the IC50 in test [1] and in [2] was over 10 µM in each case.
On to `Nc1ccc(-c2nc3ccccc3s2)cc1O`, for which the values for the IC50 in test [1] and in [2] were over 10 µM and over 0.0001 µM, respectively.
Molecule `N#Cc1cc(-c2nc3ccccc3s2)ccc1N` registered an IC50 in test [2] of under 0.01 µM.
Take `Nc1ncc(-c2nc3ccccc3s2)cc1Br`: the IC50 in [1] and in test [2] was under 0.01 µM throughout.
Regarding `Nc1ccc(-c2nc3ccccc3s2)cn1`, the IC50 in test [1] and in test [2] was over 10 µM in each case.
As for `COc1cc(OC)c2sc(-c3ccc(N)cc3)nc2c1`, the IC50 in [1] and in [2] was over 10 µM throughout.
Turning to `COc1cccc2sc(-c3ccc(N)cc3Cl)nc12`, the IC50 in test [1] and in test [2] was over 10 µM in each case.
As for `Nc1ccc(-c2nc3cc(OCc4ccccc4)ccc3s2)c(Cl)c1`, the IC50 in test [1] and in test [2] was over 10 µM throughout.
Take `Nc1ccc(-c2nc3ccccc3s2)cc1Cl`: the values for the IC50 in [1] and in [2] were under 0.1 µM and under 0.0001 µM, respectively.
In the same order, the values of `COc1ccc2nc(-c3ccc(N)c(I)c3)sc2c1` are under 0.0001 µM and under 0.0001 µM.
Regarding `COc1cc2nc(-c3ccc(N)cc3)sc2cc1OC`, the IC50 in [1] and in test [2] was over 10 µM throughout.
As to `CCc1cc(-c2nc3ccccc3s2)ccc1N`, the IC50 in [1] and in test [2] was under 0.0001 µM each time.
In the case of `Nc1ccc(-c2nc3cc(O)cc(O)c3s2)cc1`, the IC50 in test [2] is over 10 µM.
`c1ccc2sc(-c3ccc(N4CCCC4)cc3)nc2c1` had an IC50 in test [2] of under 1 µM.
As for `COc1ccc2nc(-c3ccc(N)cc3)sc2c1`, the IC50 in test [1] was over 10 µM; in [2] it was under 0.0001 µM.
Regarding `Nc1ccc(-c2nc3ccccc3s2)cc1`, the IC50 in test [3] is 0.0008 µM; in test [4] it was over 30 µM; in test [5], 0.0016 µM; in test [6], 0.028 µM; in [7] it was 0.017 µM; in [8] it was over 10 µM. Further, the IC50 in test [9] is over 30 µM; in test [10] it was over 30 µM; in [1], under 0.001 µM; in [11], over 30 µM; in test [12], over 30 µM; in test [2], under 0.0001 µM. For the same molecule, the IC50 in test [13] was over 30 µM; in [14], over 30 µM; in test [15], 0.0081 µM; in test [16] it was over 10 µM; in test [17], over 30 µM.
Consider `Nc1ccc(-c2nc3ccc(O)cc3s2)cc1`, for which the IC50 in test [1] was over 10 µM; in [2], over 1 µM.

The record behind these values is ChEMBL document CHEMBL1129614, “Antitumor benzothiazoles. 3. Synthesis of 2-(4-aminophenyl)benzothiazoles and evaluation of their activities against breast cancer cell lines in vitro and in vivo” (J Med Chem, 1996).
